In brackets after ≈: the same amount, converted by molar mass.
Experiments:
Type in all cases: functional
[1] = test system: Escherichia coli; test: In vitro antimicrobial activity against Escherichia coli ATCC 39188 was determined
In short: (§1)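 MIC by agar dilution: organisms applied onto antibiotic-containing agar plates with a Steers-type replicator. MIC taken as the lowest concentration preventing visible growth, averaged from duplicate determinations (± standard error).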

[2] = test system: Klebsiella pneumoniae; test: In vitro antimicrobial activity against Klebsiella pneumoniae NCTC 418 was determined; in short: as §1
[3] = test system: Pseudomonas aeruginosa; test: In vitro antimicrobial activity against Pseudomonas aeruginosa 18S-H was determined; in short: as §1
[4] = test system: Pseudomonas aeruginosa; test: Minimum protective concentration against beta-lactamase of Pseudomonas aeruginosa 18S-H
In short: (§2)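 Minimum protective concentration taken as the lowest β-lactam concentration protecting a chromogenic indicator from β-lactamase hydrolysis within 1.0 h under standard conditions. Hydrolysis was read as a distinct red color. Compound stability without enzyme was checked at 37 °C in phosphate buffer, pH 6.5.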

[5] = test system: Pseudomonas aeruginosa; test: In vitro antimicrobial activity against Pseudomonas aeruginosa 1101-75 was determined; in short: as §1
[6] = test system: Staphylococcus aureus; test: In vitro antimicrobial activity against Staphylococcus aureus 95 (methicillin-resistant strain) was determined
In short: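 Agar dilution MIC: organisms were deposited onto medicated agar plates with a Steers-type replicator. MIC was read as the lowest antibiotic concentration preventing visible growth. Values are averages of duplicate determinations with standard error.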

[7] = test system: Staphylococcus aureus; test: Minimum protective concentration against beta-lactamase of Staphylococcus aureus 95; in short: as §2
[8] = test system: Staphylococcus aureus; test: In vitro antimicrobial activity against Staphylococcus aureus FDA 209P was determined; in short: as §1
[9] = In vitro antimicrobial activity against Xanthomonas maltophilia GN 12873 in combination (1:1 w/w) with imipenem; conditions: Stenotrophomonas maltophilia; in short: as §1
[10] = In vitro antimicrobial activity against Xanthomonas maltophilia GN 12873 was determined; conditions: Stenotrophomonas maltophilia; in short: as §1
[11] = test system: Stenotrophomonas maltophilia; test: Minimum protective concentration against beta-lactamase of Xanthomonas maltophilia GN 12873 (CXase-I); in short: as §2
[12] = test system: Stenotrophomonas maltophilia; test: Minimum protective concentration against beta-lactamase of Xanthomonas maltophilia GN 12873 (CXase-II); in short: as §2

Row | Structure (SMILES) | MIC [1] [mg/L] | MIC [2] [mg/L] | MIC [3] [mg/L] | MPC [4] [µg/mL] | MIC [5] [mg/L] | MIC [6] [mg/L] | MPC [7] [µg/mL] | MIC [8] [mg/L] | MIC [9] [mg/L] | MIC [10] [mg/L] | MPC [11] [µg/mL] | MPC [12] [µg/mL]
1 | COC(=O)C1=C(C(=O)O)N2C(=O)[C@@H](NC(=O)Cc3ccccc3)[C@H]2C1 (racemic) | 0.2 (≈ 0.581 µM) | 0.15 (≈ 0.436 µM) | 12.1 (≈ 35.1 µM) | 1.02 | 0.89 (≈ 2.58 µM) | 8.3 (≈ 24.1 µM) | 0.98 | 0.01 (≈ 0.029 µM) | 2.01 | 12.1 (≈ 35.2 µM) | 14.6 | 16.7
2 | O=C(Cc1ccccc1)N[C@@H]1C(=O)N2C(C(=O)O)=CC[C@H]12 (racemic) | 0.98 (≈ 3.42 µM) | 1.92 (≈ 6.71 µM) | 31.6 (≈ 110 µM) | 4.21 | 8.91 (≈ 31.1 µM) | 30.7 (≈ 107 µM) | 3.45 | 0.12 (≈ 0.419 µM) | 2.15 | 10.3 (≈ 35.9 µM) | 30 | 33.6
3 | CC(=O)OCCC1=C(C(=O)O)N2C(=O)[C@@H](NC(=O)Cc3ccccc3)[C@H]2C1 (racemic) | 0.69 (≈ 1.85 µM) | 1.08 (≈ 2.9 µM) | 17.2 (≈ 46.2 µM) | 5.87 | 2.87 (≈ 7.71 µM) | 14.9 (≈ 40.1 µM) | 6.12 | 0.05 (≈ 0.134 µM) | 0.39 | 4.12 (≈ 11.1 µM) | 27.5 | 47.8
4 | COC(=O)CC1=C(C(=O)O)N2C(=O)[C@@H](NC(=O)Cc3ccccc3)[C@H]2C1 (racemic) | 0.67 (≈ 1.87 µM) | 0.77 (≈ 2.15 µM) | 21.3 (≈ 59.4 µM) | 8.74 | 1.8 (≈ 5.02 µM) | 18.5 (≈ 51.7 µM) | 6.87 | 0.04 (≈ 0.112 µM) | 0.98 | 5.97 (≈ 16.7 µM) | 30.4 | 35
5 | CC1(C)S[C@@H]2[C@H](NC(=O)Cc3ccccc3)C(=O)N2[C@H]1C(=O)O [PENICILLIN G] | 2.87 (≈ 8.58 µM) | > 128 | > 128 | 1.03 | > 128 | > 128 | 1.85 | 0.51 (≈ 1.53 µM) |  | > 128 | 23.6 | 28.8
6 | C[C@@H](O)[C@H]1C(=O)N2C(C(=O)O)=C(SCCNC=N)C[C@H]12.O [IMIPENEM] | 0.35 | 0.4 | 35.6 | 35.61 | 4.71 | 15.7 | 30.12 | 0.02 |  | > 128 | 46.8 | 0.87
7 | O=C(Cc1ccccc1)N[C@@H]1C(=O)N2C(C(=O)O)=C(C(=O)O)C[C@H]12 (racemic) | 0.48 (≈ 1.45 µM) | 0.56 (≈ 1.7 µM) | 28.2 (≈ 85.3 µM) | 2.38 | 5.63 (≈ 17 µM) | 13.9 (≈ 42 µM) | 2.2 | 0.03 (≈ 0.0908 µM) | 1.58 | 9.61 (≈ 29.1 µM) | 25.5 | 29.4
8 | O=C(Cc1ccccc1)N[C@@H]1C(=O)N2C(C(=O)O)=C(CCO)C[C@H]12 (racemic) | 0.75 (≈ 2.27 µM) | 0.88 (≈ 2.66 µM) | 22.6 (≈ 68.5 µM) | 6.98 | 3.51 (≈ 10.6 µM) | 19.2 (≈ 58.2 µM) | 7.18 | 0.07 (≈ 0.212 µM) | 0.77 | 6.73 (≈ 20.4 µM) | 36.7 | 42.1
